Measurements published in ChEMBL document CHEMBL4043093, “2-Oxo-3, 4-dihydropyrimido[4, 5-d]pyrimidinyl derivatives as new irreversible pan fibroblast growth factor receptor (FGFR) inhibitors” (Eur J Med Chem, 2017).

Assays:
[1] = target: T1, Fibroblast growth factor receptor 4 (Homo sapiens, UniProt P22455); test: Inhibition of wild-type human partial length FGFR4 (G402 to E713 residues) expressed in Escherichia coli BL21 assessed as residual activity at 1000 nM after 30 mins by Kinomescan method relative to control
[2] = target: Receptor-interacting serine/threonine-protein kinase 2 (Homo sapiens) (UniProt O43353); test: Inhibition of wild-type human partial length RIPK2 (M1 to K310 residues) expressed in Escherichia coli BL21 assessed as residual activity at 1000 nM after 30 mins by Kinomescan method relative to control
[3] = target: Serine/threonine-protein kinase PRP4 homolog (Homo sapiens) (UniProt Q13523); test: Inhibition of wild-type human partial length PRP4 (D657 to I1007 residues) expressed in Escherichia coli BL21 assessed as residual activity at 1000 nM after 30 mins by Kinomescan method relative to control
[4] = target: Macrophage-stimulating protein receptor (Homo sapiens) (UniProt Q04912); test: Inhibition of wild-type human partial length MST1R (I1057 to L1363 residues) expressed in Escherichia coli BL21 assessed as residual activity at 1000 nM after 30 mins by Kinomescan method relative to control
[5] = target: Ephrin type-A receptor 6 (Homo sapiens) (UniProt Q9UF33); test: Inhibition of wild-type human partial length EPHA6 (Y700 to E1046 residues) expressed in Escherichia coli BL21 assessed as residual activity at 1000 nM after 30 mins by Kinomescan method relative to control
[6] = target: T1, Fibroblast growth factor receptor 4; test: Inhibition of human recombinant His-tagged FGFR4 cytoplasmic domain ([…] residues) expressed in baculovirus using Tyr-4 peptide after 1 hr by FRET-based Z'-Lyte assay
NCI-H520 = test: Antiproliferative activity against human FGFR1-amplified NCI-H520 cells after 7 days by SRB assay; details: NCI-H520, 168 h
[7] = test system: Tyrosine-protein kinase ABL1 (Homo sapiens), P00519 [E255K]; test: Inhibition of human phosphorylated ABL1 E255K mutant (S229 to K512 residues) expressed in HEK293 cells assessed as residual activity at 1000 nM after 30 mins by Kinomescan method relative to control; assay type: cell-based
Method in brief: (§1)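 Single-point screen at a fixed 1 µM, run within a 456-kinase DiscoveRx KINOMEscan panel. Each kinase's read-out is Percent Control, i.e. signal relative to a control without compound. Hits were scored by a Percent Control < 35 cut-off, and an S(35) selectivity score was calculated across the non-mutant kinases.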

[8] = target: Serine/threonine-protein kinase pim-2 (Homo sapiens) (UniProt Q9P1W9); test: Inhibition of wild-type human partial length PIM2 (M1 to E291 residues) expressed in Escherichia coli BL21 assessed as residual activity at 1000 nM after 30 mins by Kinomescan method relative to control
[9] = target: Serine/threonine-protein kinase ULK3 (Homo sapiens) (UniProt Q6PHR2); test: Inhibition of wild-type human partial length ULK3 (M1 to Q290 residues) expressed in HEK293 cells assessed as residual activity at 1000 nM after 30 mins by Kinomescan method relative to control; assay type: cell-based
[10] = target: Myosin light chain kinase (Homo sapiens) (UniProt Q32MK0); test: Inhibition of wild-type human partial length MLCK (D488 to K800 residues) expressed in Escherichia coli BL21 assessed as residual activity at 1000 nM after 30 mins by Kinomescan method relative to control
[11] = target: Mitogen-activated protein kinase 15 (Homo sapiens) (UniProt Q8TD08); test: Inhibition of wild-type human partial length ERK8 (M1 to P437 residues) expressed in Escherichia coli BL21 assessed as residual activity at 1000 nM after 30 mins by Kinomescan method relative to control
Plasmodium falciparum = test: Inhibition of wild-type Plasmodium falciparum full length PK5 (M1 to N288 residues) expressed in HEK293 cells assessed as residual activity at 1000 nM after 30 mins by Kinomescan method relative to control; assay type: cell-based; method in brief: as §1
[12] = target: Ankyrin repeat and protein kinase domain-containing protein 1 (Homo sapiens) (UniProt Q8NFD2); test: Inhibition of wild-type human partial length ANKK1 (M1 to A305 residues) expressed in HEK293 cells assessed as residual activity at 1000 nM after 30 mins by Kinomescan method relative to control; assay type: cell-based
[13] = target: 1-phosphatidylinositol 3-phosphate 5-kinase (Homo sapiens) (UniProt Q9Y2I7); test: Inhibition of wild-type human partial length PIKFYVE (F1512 to C2098 residues) expressed in HEK293 cells assessed as residual activity at 1000 nM after 30 mins by Kinomescan method relative to control; assay type: cell-based
[14] = test system: Mast/stem cell growth factor receptor Kit (Homo sapiens), P10721 [D816H]; test: Inhibition of human partial length KIT D816H mutant (I571 to D952 residues) expressed in HEK293 cells assessed as residual activity at 1000 nM after 30 mins by Kinomescan method relative to control; assay type: cell-based
Method in brief: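 KINOMEscan binding panel of 456 kinases, with the test compound at a single concentration of 1 µM. Read-out is Percent Control.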

[15] = test system: Proto-oncogene tyrosine-protein kinase receptor Ret (Homo sapiens), P07949 [V804M]; test: Inhibition of human partial length RET V804M mutant (E713 to D1014 residues) expressed in Escherichia coli BL21 assessed as residual activity at 1000 nM after 30 mins by Kinomescan method relative to control; method in brief: as §1
[16] = target: Casein kinase II subunit alpha' (Homo sapiens) (UniProt P19784); test: Inhibition of wild-type human full length CSNK2A2 (M1 to R350 residues) expressed in HEK293 cells assessed as residual activity at 1000 nM after 30 mins by Kinomescan method relative to control; assay type: cell-based; method in brief: as §1
[17] = target: Cyclin-dependent kinase-like 2 (Homo sapiens) (UniProt Q92772); test: Inhibition of wild-type human partial length CDKL2 (M1 to D327 residues) expressed in Escherichia coli BL21 assessed as residual activity at 1000 nM after 30 mins by Kinomescan method relative to control
[18] = target: Cyclin-dependent kinase 11B (Homo sapiens) (UniProt P21127); test: Inhibition of wild-type human partial length CDC2L1 (P353 to G692 residues) expressed in Escherichia coli BL21 assessed as residual activity at 1000 nM after 30 mins by Kinomescan method relative to control
[19] = target: Serine/threonine-protein kinase WNK4 (Homo sapiens) (UniProt Q96J92); test: Inhibition of wild-type human partial length WNK4 (A31 to D461 residues) expressed in HEK293 cells assessed as residual activity at 1000 nM after 30 mins by Kinomescan method relative to control; assay type: cell-based
[20] = test system: Proto-oncogene tyrosine-protein kinase receptor Ret (Homo sapiens), P07949 [M918T]; test: Inhibition of human partial length RET M918T mutant (E713 to D1014 residues) expressed in Escherichia coli BL21 assessed as residual activity at 1000 nM after 30 mins by Kinomescan method relative to control; method in brief: as §1

COc1cc(OC)c(Cl)c(N2Cc3cnc(Nc4ccc(F)cc4)nc3N(C3CCN(C(=O)/C=C/CN(C)C)CC3)C2=O)c1Cl
Activity [1]: 1% | Activity [2]: 100% | Activity [3]: 92% | Activity [4]: 95% | Activity [5]: 100% | IC50 [6]: 0.0781 µM | IC50 (NCI-H520): 0.00869 µM | Activity [7]: 48% | Activity [8]: 83% | Activity [9]: 99% | Activity [10]: 99% | Activity [11]: 100% | Activity (Plasmodium falciparum): 100% | Activity [12]: 96% | Activity [13]: 95% | Activity [14]: 66% | Activity [15]: 52% | Activity [16]: 100% | Activity [17]: 96% | Activity [18]: 100% | Activity [19]: 100% | Activity [20]: 7.1%
